Data as given in ChEMBL document CHEMBL1126311, “Novel functional M1 selective muscarinic agonists. 2. Synthesis and structure-activity relationships of 3-pyrazinyl-1,2,5,6-tetrahydro-1-methylpyridines. Construction of a molecular model for the M1 pharmacophore” (J Med Chem, 1992).
pIC50: −log10 of the molar value.

Legend:
[1] = molecular target: T1, Muscarinic acetylcholine receptor M1 (Rattus norvegicus, UniProt P08482); test: In vitro binding affinity against rat hippocampus M1 receptor using [3H]oxotremorine-M (Oxo-M) as radioligand; type: tissue-based
T1 sequence (P08482 whole entry): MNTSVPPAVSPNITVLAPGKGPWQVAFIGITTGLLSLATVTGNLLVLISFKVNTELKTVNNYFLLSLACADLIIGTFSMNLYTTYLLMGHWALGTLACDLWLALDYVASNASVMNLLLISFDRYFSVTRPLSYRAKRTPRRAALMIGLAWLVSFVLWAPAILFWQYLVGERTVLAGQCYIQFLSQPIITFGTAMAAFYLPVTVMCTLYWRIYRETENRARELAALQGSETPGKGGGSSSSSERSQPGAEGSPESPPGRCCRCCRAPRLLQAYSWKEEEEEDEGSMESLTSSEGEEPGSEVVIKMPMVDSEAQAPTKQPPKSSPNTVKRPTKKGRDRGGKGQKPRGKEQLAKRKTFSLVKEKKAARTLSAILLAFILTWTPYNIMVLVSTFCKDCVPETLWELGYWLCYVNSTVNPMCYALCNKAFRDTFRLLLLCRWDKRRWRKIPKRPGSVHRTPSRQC
Procedure, shortened: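 Male Sprague-Dawley rat hippocampal P2 membranes (10 mg tissue wet weight, about 0.1 mg protein) with 3 nM [3H]oxotremorine-M in 20 mM Tris-Cl pH 7.4, 1 mL, 15 min at 25 °C.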

[2] = molecular target: T1, Muscarinic acetylcholine receptor M1; test: In vitro binding affinity against rat hippocampus M1 receptor using [3H]pirenzepine (Pz) as radioligand; type: tissue-based
Procedure, shortened: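 Male Sprague-Dawley rat hippocampal P2 membranes (10 mg tissue wet weight, about 0.1 mg protein) with 1 nM [3H]pirenzepine in 20 mM Tris-Cl pH 7.4 containing 1 mM MnCl2, 1 mL, 60 min at 25 °C.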

Oryctolagus cuniculus [3] = species on record: Oryctolagus cuniculus; test: (§1) Efficacy at M1 receptor measured by the ability to inhibit the electrically stimulated twitch of the rabbit vas deferens; type: functional, organism-based
Procedure, shortened: (§2)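 Cumulative concentration-effect curves with additions at 20-min intervals in two tissues; read-out twitch height decrease; if inhibition ≥50%, curves repeated in at least six tissues.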

Oryctolagus cuniculus [4] = species on record: Oryctolagus cuniculus; test: as §1; type: functional; procedure, shortened: as §2
[5] = molecular target: T1, Muscarinic acetylcholine receptor M1; test: Displacement of [3H]oxotremorine-M (Oxo-M) from rat hippocampus muscarinic acetylcholine receptor M1; type: tissue-based
[6] = molecular target: T1, Muscarinic acetylcholine receptor M1; test: Displacement of [3H]pirenzepine (Pz) from rat hippocampus muscarinic acetylcholine receptor M1; type: tissue-based

Row | SMILES | pIC50 [1] | pIC50 [2] | pIC50 (Oryctolagus cuniculus [3]) | Max (Oryctolagus cuniculus [4]) [%] | pIC50 [5] | pIC50 [6]
1 | CCCCCCOc1nccnc1C1=CCCN(C)C1 | 7.70 | 7.77 | 6.58 | 93 | – | –
2 | CCCCOc1nccnc1C1=CCCN(C)C1 | 7.77 | 7.77 | – | 0 | – | –
3 | CCCCCCSc1nccnc1C1=CCCN(C)C1 | 7.36 | 7.55 | 6.65 | 62 | – | –
4 | CN1CCC=C(c2nccnc2Cl)C1 | – | – | – | – | 6.56 | < 6.00
5 | CCCOc1nccnc1C1=CCCN(C)C1 | 7.24 | 7.19 | – | 4 | – | –
6 | CCCCCSc1nccnc1C1=CCCN(C)C1 | 7.89 | 8.00 | – | 18 | – | –
7 | COc1nccnc1C1=CCCN(C)C1 | 6.07 | 6.08 | – | 0 | – | –
8 | CCCOc1nsnc1C1=CCCN(C)C1 | – | – | – | 25 | – | –
9 | CCCCCCNc1nsnc1C1=CCCN(C)C1 | – | – | – | 65 | – | –
10 | CCCCCOc1nccnc1C1=CCCN(C)C1 | 7.72 | 7.80 | – | 29 | – | –
11 | CCOc1nccnc1C1=CCCN(C)C1 | 6.70 | 6.76 | – | 14 | – | –
12 | CCCCCCOc1nonc1C1=CCCN(C)C1 | – | – | – | 47 | – | –
